Measured values taken from ChEMBL document CHEMBL4732237, “Discovery of 4-alkoxy-2-aryl-6,7-dimethoxyquinolines as a new class of topoisomerase I inhibitors endowed with potent in vitro anticancer activity” (2021).

Tests used:
Assay type in all cases: functional
[1] = tested on: HL-60(TB); assay: Growth inhibition of human HL-60(TB) cells incubated for 48 hrs by sulforhodamine B assay
Summary of the method: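 NCI-60 five-dose screen. Cells in RPMI 1640 with 5% FBS and 2 mM L-glutamine were plated at 5000–40,000 cells/well and preincubated 24 h at 37 °C, 5% CO2. Drugs in DMSO were given at five serial 10-fold or ½-log dilutions for 48 h. Adherent cells fixed with 10% TCA (final); suspension cells fixed after settling. SRB stained; A515. GI50 from [(Ti-Tz)/(C-Tz)]x100 = 50.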

[2] = tested on: K562; assay: Growth inhibition of human K562 cells incubated for 48 hrs by sulforhodamine B assay
Summary of the method: (§1)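 NCI five-dose screen covering 0.01–100 µM, prepared as 10-fold or ½-log dilutions from DMSO stock. Cells in RPMI 1640 with 5% FBS were exposed for 48 h at 37 °C after 24 h preincubation. Adherent cells were fixed with TCA (final 10%) and suspension cells were settled before fixing. Stain was SRB, read at 515 nm. GI50 = 50% reduction in net protein increase versus control, with Tz taken at drug addition.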

[3] = tested on: SR; assay: Growth inhibition of human SR cells incubated for 48 hrs by sulforhodamine B assay
Summary of the method: (§2)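 NCI five-dose screen (0.01–100 µM; five concentrations plus control). Cells grown in RPMI 1640/5% FBS/2 mM L-glutamine and preincubated 24 h, with time-zero plates TCA-fixed. Drug exposure 48 h at 37 °C, followed by SRB protein staining and reading at 515 nm. GI50 is the concentration at [(Ti-Tz)/(C-Tz)]×100 = 50.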

[4] = tested on: EKVX; assay: Growth inhibition of human EKVX cells incubated for 48 hrs by sulforhodamine B assay; summary of the method: as §1
[5] = tested on: NCI-H23; assay: Growth inhibition of human NCI-H23 cells incubated for 48 hrs by sulforhodamine B assay; summary of the method: as §2
[6] = tested on: NCI-H322M; assay: Growth inhibition of human NCI-H322M cells incubated for 48 hrs by sulforhodamine B assay; summary of the method: as §2
[7] = tested on: COLO 205; assay: Growth inhibition of human COLO 205 cells incubated for 48 hrs by sulforhodamine B assay; summary of the method: as §1
[8] = tested on: HCC 2998; assay: Growth inhibition of human HCC 2998 cells incubated for 48 hrs by sulforhodamine B assay; summary of the method: as §1
[9] = tested on: HCT-29; assay: Growth inhibition of human […] cells incubated for 48 hrs by sulforhodamine B assay; summary of the method: as §1
[10] = tested on: SF-268; assay: Growth inhibition of human SF-268 cells incubated for 48 hrs by sulforhodamine B assay; summary of the method: as §2
[11] = tested on: SF-295; assay: Growth inhibition of human SF-295 cells incubated for 48 hrs by sulforhodamine B assay; summary of the method: as §2
[12] = tested on: SNB-19; assay: Growth inhibition of human SNB-19 cells incubated for 48 hrs by sulforhodamine B assay; summary of the method: as §2
[13] = tested on: SNB-75; assay: Growth inhibition of human SNB-75 cells incubated for 48 hrs by sulforhodamine B assay; summary of the method: as §2
[14] = tested on: U-251; assay: Growth inhibition of human U-251 cells incubated for 48 hrs by sulforhodamine B assay
Summary of the method: (§3)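 NCI five-dose assay, with drug stocks in DMSO diluted in medium to five concentrations (10-fold or ½-log series). Cells in RPMI 1640/5% FBS were pre-incubated 24 h, and time-zero plates were TCA-fixed at drug addition. After 48 h at 37 °C, cells were TCA-fixed, SRB-stained and read at 515 nm. GI50 is from [(Ti-Tz)/(C-Tz)]×100 = 50, TGI from Ti = Tz, and LC50 from [(Ti-Tz)/Tz]×100 = -50.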

[15] = tested on: M14; assay: Growth inhibition of human M14 cells incubated for 48 hrs by sulforhodamine B assay; summary of the method: as §1
[16] = tested on: SK-MEL-2; assay: Growth inhibition of human SK-MEL-2 cells incubated for 48 hrs by sulforhodamine B assay; summary of the method: as §2
[17] = tested on: UACC-257; assay: Growth inhibition of human UACC-257 cells incubated for 48 hrs by sulforhodamine B assay; summary of the method: as §3
[18] = tested on: UACC-62; assay: Growth inhibition of human UACC-62 cells incubated for 48 hrs by sulforhodamine B assay; summary of the method: as §3
[19] = tested on: OVCAR-3; assay: Growth inhibition of human OVCAR-3 cells incubated for 48 hrs by sulforhodamine B assay; summary of the method: as §2
[20] = tested on: OVCAR-4; assay: Growth inhibition of human OVCAR-4 cells incubated for 48 hrs by sulforhodamine B assay; summary of the method: as §2
[21] = tested on: OVCAR-5; assay: Growth inhibition of human OVCAR-5 cells incubated for 48 hrs by sulforhodamine B assay; summary of the method: as §2
[22] = tested on: NCI/ADR-RES; assay: Growth inhibition of human NCI/ADR-RES cells incubated for 48 hrs by sulforhodamine B assay; summary of the method: as §2
[23] = tested on: SK-OV-3; assay: Growth inhibition of human SK-OV-3 cells incubated for 48 hrs by sulforhodamine B assay; summary of the method: as §2
[24] = tested on: 786-0; assay: Growth inhibition of human 786-0 cells incubated for 48 hrs by sulforhodamine B assay; summary of the method: as §1
[25] = tested on: CAKI-1; assay: Growth inhibition of human CAKI-1 cells incubated for 48 hrs by sulforhodamine B assay; summary of the method: as §1
[26] = tested on: RXF 393; assay: Growth inhibition of human RXF 393 cells incubated for 48 hrs by sulforhodamine B assay; summary of the method: as §2
[27] = tested on: SN12C; assay: Growth inhibition of human SN12C cells incubated for 48 hrs by sulforhodamine B assay; summary of the method: as §2
[28] = tested on: TK-10; assay: Growth inhibition of human TK-10 cells incubated for 48 hrs by sulforhodamine B assay; summary of the method: as §3
[29] = tested on: UO-31; assay: Growth inhibition of human UO-31 cells incubated for 48 hrs by sulforhodamine B assay; summary of the method: as §3
[30] = tested on: DU-145; assay: Growth inhibition of human DU-145 cells incubated for 48 hrs by sulforhodamine B assay; summary of the method: as §1
[31] = tested on: Hs-578T; assay: Growth inhibition of human HS-578T cells incubated for 48 hrs by sulforhodamine B assay; summary of the method: as §1

SMILES	GI50 [2] [µM]	GI50 [3] [µM]	GI50 [4] [µM]	GI50 [6] [µM]	GI50 [7] [µM]	GI50 [8] [µM]	GI50 [9] [µM]	GI50 [11] [µM]	GI50 [13] [µM]	GI50 [14] [µM]	GI50 [15] [µM]	GI50 [17] [µM]	GI50 [18] [µM]	GI50 [21] [µM]	GI50 [22] [µM]	GI50 [24] [µM]	GI50 [25] [µM]	GI50 [26] [µM]	GI50 [27] [µM]	GI50 [29] [µM]	also measured
COc1cc2nc(-c3ccc(C(F)(F)F)cc3)cc(OCCCN3CCCC3)c2cc1OC	0.475	0.133	0.982	6.77	0.401	1.45	0.446	0.328	1.85	1.05	0.336	1.41	1.38	0.803	0.458	2.13	0.188	1.13	0.673	2.02	GI50 [1]: 1.84 µM; GI50 [5]: 1.91 µM; GI50 [10]: 2.39 µM; GI50 [12]: 2.77 µM; GI50 [16]: 1.93 µM; GI50 [19]: 2.15 µM; GI50 [20]: 3.71 µM; GI50 [23]: 2.55 µM; GI50 [28]: 3.24 µM; GI50 [30]: 1.37 µM; GI50 [31]: 1.74 µM
COc1cc2nc(-c3ccc(Cl)cc3)cc(OCCCN3CCC(O)CC3)c2cc1OC	1.63	0.373	1.33	3.22	0.532	1.95	0.7	1.66	1.76	2.81	0.591	2.06	1.9	1.16	0.925	3.31	0.416	1.22	1.26	1.72	GI50 [1]: 4.27 µM; GI50 [5]: 2.83 µM; GI50 [10]: 3.36 µM; GI50 [12]: 3.19 µM; GI50 [16]: 2.07 µM; GI50 [19]: 3.24 µM; GI50 [20]: 4.34 µM; GI50 [23]: 3.17 µM; GI50 [28]: 2.14 µM; GI50 [30]: 2.78 µM; GI50 [31]: 1.91 µM
COc1cc2nc(-c3ccc(Cl)cc3)cc(OCCCN3CCCC3)c2cc1OC	1.06	0.251	1.21	3.36	0.459	1.86	0.454	1.22	1.73	1.79	0.402	1.96	2.03	1.03	0.683	2.78	0.303	1.17	0.914	1.72	GI50 [1]: 2.72 µM; GI50 [5]: 2.45 µM; GI50 [10]: 2.53 µM; GI50 [12]: 3.14 µM; GI50 [16]: 2.16 µM; GI50 [19]: 2.71 µM; GI50 [20]: 3 µM; GI50 [23]: 2.42 µM; GI50 [28]: 2.33 µM; GI50 [30]: 2.15 µM; GI50 [31]: 1.89 µM
COc1cc2nc(-c3ccc(C(F)(F)F)cc3)cc(OCCCN3CCC(O)CC3)c2cc1OC	1.79	0.274	1.03	10.2	0.456	4.07	0.486	1.61	2.58	2.12	0.535	2.28	2.61	3.14	0.847	4.72	0.376	1.34	1.44	2.71	GI50 [1]: 13.9 µM; GI50 [5]: 6.16 µM; GI50 [10]: 5.76 µM; GI50 [12]: 10.5 µM; GI50 [16]: 3.85 µM; GI50 [19]: 6.1 µM; GI50 [20]: 9.14 µM; GI50 [23]: 10.6 µM; GI50 [28]: 11.5 µM; GI50 [30]: 4.96 µM; GI50 [31]: 3.75 µM
COc1cc2nc(-c3ccc(C(F)(F)F)cc3)cc(OCCCN3CCOCC3)c2cc1OC	1.18	0.242	1.61	10.5	0.529	1.41	0.54	0.349	2.46	1.4	0.355	1.67	0.628	1.92	0.64	1.76	0.167	0.706	0.675	1.77	GI50 [1]: 9.58 µM; GI50 [5]: 2.36 µM; GI50 [10]: 5.7 µM; GI50 [12]: 2.91 µM; GI50 [16]: 3.32 µM; GI50 [19]: 3.73 µM; GI50 [20]: 10.3 µM; GI50 [23]: 5.04 µM; GI50 [28]: 13.9 µM; GI50 [30]: 10.1 µM; GI50 [31]: 2.25 µM
COc1cc2nc(-c3ccc(Cl)cc3)cc(OCCCN3CCOCC3)c2cc1OC	2.71	0.414	1.73	> 100	0.62	1.97	0.61	1.08	2.06	1.92	0.545	1.92	2.26	1.58	1.15	1.94	0.305	1.12	1.3	1.78	GI50 [23]: 3 µM; GI50 [31]: 2.4 µM
COc1cc2nc(-c3ccc(C(F)(F)F)cc3)cc(OCCCN3CCCCC3)c2cc1OC	0.578	0.193	0.803	8.7	0.406	1.28	0.415	0.53	1.96	1.1	0.327	1.7	1.82	0.71	0.522	2.17	0.272	1.09	0.668	2	GI50 [1]: 2.91 µM; GI50 [5]: 1.91 µM; GI50 [10]: 3.76 µM; GI50 [12]: 2.82 µM; GI50 [16]: 2.64 µM; GI50 [19]: 2.44 µM; GI50 [20]: 2.91 µM; GI50 [23]: 2.3 µM; GI50 [28]: 7.8 µM; GI50 [30]: 1.84 µM; GI50 [31]: 2.15 µM
COc1cc2nc(-c3ccc(Cl)cc3)cc(OCCCN3CCCCC3)c2cc1OC	1.22	0.373	1.47	4.42	0.582	2.34	0.492	1.21	1.98	1.89	0.412	1.92	1.94	1.16	0.898	2.62	0.287	1.08	0.946	1.87	GI50 [5]: 2.95 µM; GI50 [10]: 3.2 µM; GI50 [12]: 2.98 µM; GI50 [16]: 2.75 µM; GI50 [19]: 3.23 µM; GI50 [20]: 3.85 µM; GI50 [28]: 3.73 µM; GI50 [30]: 2.54 µM; GI50 [31]: 2.11 µM
